Calls of active or inactive are those of the source. The rule behind the calls is not given here. Non-standard residues stand in square brackets, D forms with d. Residues, ends and D or L forms follow the SMILES beside them. Sar = CNCC(=O)O
Tests used:
[1] = Competitive antagonist at angiotensin 2 receptor in rabbit aorta assessed as rightward shift in angiotensin-2 dose response curve for myotropic activity; format: tissue-based, Oryctolagus cuniculus
[2] = test system: Rattus norvegicus; assay: In vivo non-competitive antagonist activity at angiotensin 2 receptor in ganglion-blocked vagotomized rat assessed as angiotensin-2 dose ratio at 250 ng/kg/min administered as an infusion; format: functional
In short: (§1)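 Vagotomized, ganglion-blocked rats infused with analogue at 125 or 250 ng/kg/min; antagonism of angiotensin II pressor response expressed as dose ratio.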

[3] = Retardation factor of the compound using n-PrOH-water at ratio of 2:1 as solvent system by thin layer chromatography; format: physicochemical; conditions: buffer
[4] = Retardation factor of the compound using n-BuOH-pyridine-water at ratio of 10:2:5 as solvent system by thin layer chromatography; format: physicochemical; conditions: buffer
[5] = test system: Rattus norvegicus; assay: In vivo agonist activity at angiotensin 2 receptor in ganglion-blocked vagotomized rat assessed as pressor activity administered as single bolus dose relative to angiotensin-2; format: functional
In short: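 Vagotomized, ganglion-blocked rats; analogue given as a single injection and pressor response expressed as percent of angiotensin II ([Asp1,Ile5]angiotensin II = 100).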

[6] = Retardation factor of the compound using n-BuOH-pyridine-water at ratio of 65:35:35 as solvent system by thin layer chromatography; format: physicochemical; conditions: buffer
[7] = Retardation factor of the compound using n-BuOH-AcOH-water-pyridine at ratio of 30:6:24:20 as solvent system by thin layer chromatography; format: physicochemical; conditions: buffer
[8] = organism: Oryctolagus cuniculus; assay: Non-competitive antagonist at angiotensin 2 receptor in rabbit aorta assessed as inhibition of angiotensin-2 induced myotropic activity at > 1 uM/L; format: tissue-based
[9] = organism: Oryctolagus cuniculus; assay: Reversal antagonistic activity at angiotensin 2 receptor in rabbit aorta assessed as inhibition of angiotensin-2 induced myotropic activity at 1 uM/L measured at 1 hr following drug wash-out; format: tissue-based
In short: (§2)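 Spirally cut rabbit aortic strips challenged with a standard 10^-9 M/L angiotensin II dose, then incubated with 10^-6 M/L analogue for 5 min; analogue washed out of the bath and angiotensin II response retested at 5, 30, 60, 120 and 180 min.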

[10] = test system: Rattus norvegicus; assay: In vivo agonist activity at angiotensin 2 receptor in ganglion-blocked vagotomized rat assessed as rise in blood pressure at 250 ng/kg/min compound infused for 30 mins; format: functional
In short: (§3)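 Vagotomized, ganglion-blocked rats given analogue by infusion (standard rate 250 ng/kg/min, some at 125 ng/kg/min); initial blood pressure rise recorded in mmHg over the 30-min infusion period.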

[11] = organism: Oryctolagus cuniculus; assay: Antagonist at angiotensin 2 receptor in rabbit aorta assessed as duration of action at 1 uM/L treated for 5 mins after angiotensin-2 challenge; in short: as §2
[12] = Retardation factor of the compound using n-BuOH-pyridine-water at ratio of 65:35:65 as solvent system by thin layer chromatography; format: physicochemical; conditions: buffer
[13] = test system: Rattus norvegicus; assay: In vivo agonist activity at angiotensin 2 receptor in ganglion-blocked vagotomized rat assessed as rise in blood pressure at 250 ng/kg/min compound infused for 10 mins; format: functional
[14] = Retardation factor of the compound using n-BuOH-AcOH-water at ratio of 4:1:5 as solvent system by thin layer chromatography; format: physicochemical; conditions: buffer
[15] = test system: Rattus norvegicus; assay: In vivo agonist activity at angiotensin 2 receptor in ganglion-blocked vagotomized rat assessed as rise in blood pressure at 250 ng/kg/min compound infused for 3 mins; format: functional
[16] = organism: Oryctolagus cuniculus; assay: Agonist activity at angiotensin 2 receptor in rabbit aorta assessed as myotropic activity up to 1 uM/L relative to angiotensin-2; format: tissue-based
In short: (§4)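 Spirally cut isolated rabbit aortic strips; contractile (myotropic) activity of each analogue tested up to a maximum dose level of 10^-6 M/L.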

[17] = test system: Rattus norvegicus; assay: In vivo agonist activity at angiotensin 2 receptor in ganglion-blocked vagotomized rat assessed as rise in blood pressure at 125 ng/kg/min compound infused for 30 mins; format: functional; in short: as §3
[18] = test system: Rattus norvegicus; assay: In vivo agonist activity at angiotensin 2 receptor in ganglion-blocked vagotomized rat assessed as rise in blood pressure at 125 ng/kg/min compound infused for 3 mins; format: functional
[19] = test system: Rattus norvegicus; assay: In vivo non-competitive antagonist activity at angiotensin 2 receptor in ganglion-blocked vagotomized rat assessed as angiotensin-2 dose ratio at 125 ng/kg/min administered as an infusion; format: functional; in short: as §1
[20] = test system: Rattus norvegicus; assay: In vivo agonist activity at angiotensin 2 receptor in ganglion-blocked vagotomized rat assessed as rise in blood pressure at 125 ng/kg/min compound infused for 10 mins; format: functional
[21] = Retardation factor of the compound using n-BuOH-AcOEt-AcOH-water at ratio of 1:1:1:1 as solvent system by thin layer chromatography; format: physicochemical; conditions: buffer
[22] = Retardation factor of the compound using n-BuOH-AcOH-water at ratio of 4:1:1 as solvent system by thin layer chromatography; format: physicochemical; conditions: buffer
[23] = organism: Oryctolagus cuniculus; assay: Agonist activity at angiotensin 2 receptor in rabbit aorta assessed as myotropic activity relative to angiotensin-2; format: tissue-based; in short: as §4
[24] = organism: Felis catus; assay: Agonist activity at angiotensin 2 receptor in cat adrenal medulla assessed as secretory activity relative to angiotensin-2; format: tissue-based
[25] = organism: Felis catus; assay: Agonist activity at angiotensin 2 receptor in cat adrenal cortex assessed as secretory activity relative to angiotensin-2; format: tissue-based

## CC[C@H](C)[C@H](NC(=O)[C@H](Cc1ccc(O)cc1)NC(=O)[C@@H](NC(=O)[C@H](CCCNC(=N)N)NC(=O)C(C)(C)N)C(C)C)C(=O)N[C@@H](Cc1cnc[nH]1)C(=O)N1CCC[C@H]1C(=O)NC(C)(C)C(=O)O
[1]
  pA2: 7.22
[2]
  Ratio: 3.4
[3]
  Rf: 0.83
[4]
  Rf: 0.26
[5]
  Activity: 0.24%
[6]
  Rf: 0.41
[7]
  Rf: 0.64
[8]
  inhibition: Active
[9]
  inhibition: Active
[10]
  Activity: 14.33 mmHg
[11]
  TIME: 1 h
[12]
  Rf: 0.43
[13]
  Activity: 8.5 mmHg
[14]
  Rf: 0.47
[15]
  Activity: 5.16 mmHg
[16]
  Activity: 0%

## CC[C@H](C)[C@H](NC(=O)[C@H](Cc1ccc(O)cc1)NC(=O)[C@@H](NC(=O)[C@H](CCCNC(=N)N)NC(=O)CNC)C(C)C)C(=O)N[C@@H](Cc1cnc[nH]1)C(=O)N1CCC[C@H]1C(=O)N[C@H](C(=O)O)[C@@H](C)OC
[17]
  Activity: 8.75 mmHg
[1]
  pA2: 8.76
[2]
  Ratio: 62.52
[5]
  Activity: 0.48%
[18]
  Activity: 5.25 mmHg
[8]
  inhibition: Active
[10]
  Activity: 15.06 mmHg
[11]
  TIME: 2 h
[13]
  Activity: 15.88 mmHg
[19]
  Ratio: 11.65
[15]
  Activity: 13.82 mmHg
[16]
  Activity: 0.5%

## CNCC(=O)N[C@@H](CCCNC(=N)N)C(=O)N[C@H](C(=O)N[C@@H](Cc1ccc(O)cc1)C(=O)N[C@H](C(=O)N[C@@H](Cc1cnc[nH]1)C(=O)N1CCC[C@H]1C(=O)N[C@H](C(=O)O)[C@@H](C)OC)[C@@H](C)OC)C(C)C
[17]
  Activity: 14.5 mmHg
[1]
  pA2: 9.5
[5]
  Activity: 0.46%
[6]
  Rf: 0.18
[18]
  Activity: 8.33 mmHg
[7]
  Rf: 0.47
[8]
  inhibition: Active
[20]
  Activity: 13 mmHg
[11]
  TIME: 2 h
[14]
  Rf: 0.28
[19]
  Ratio: 32.73
[16]
  Activity: 0%

## CC[C@H](C)[C@H](NC(=O)[C@H](Cc1ccc(O)cc1)NC(=O)[C@@H](NC(=O)CN(C)C(=O)CNC)C(C)C)C(=O)N[C@@H](Cc1c[nH]cn1)C(=O)N1CCC[C@H]1C(=O)N[C@H](C(=O)O)[C@@H](C)O (H-[Sar][Sar]VYIHPT-OH)
[1]
  pA2: 8.78
[2]
  Ratio: 1.93
[3]
  Rf: 0.76
[4]
  Rf: 0.24
[5]
  Activity: 0%
[6]
  Rf: 0.43
[7]
  Rf: 0.63
[8]
  inhibition: Active
[21]
  Rf: 0.75
[10]
  Activity: 11.66 mmHg
[11]
  TIME: 3 h
[13]
  Activity: 7 mmHg
[14]
  Rf: 0.46
[15]
  Activity: 3.16 mmHg
[16]
  Activity: 0%

## CC[C@H](C)[C@H](NC(=O)[C@H](Cc1ccc(O)cc1)NC(=O)[C@@H](NC(=O)[C@H](CCCNC(=N)N)NC(=O)CNC)C(C)C)C(=O)N[C@@H](Cc1cnc[nH]1)C(=O)N1CCC[C@H]1C(=O)NC(C)(C)C(=O)O
[1]
  pA2: 8.7
[2]
  Ratio: 19.76
[5]
  Activity: 0.52%
[22]
  Rf: 0.5
[6]
  Rf: 0.26
[7]
  Rf: 0.62
[8]
  inhibition: Active
[10]
  Activity: 16.6 mmHg
[11]
  TIME: 2 h
[12]
  Rf: 0.22
[13]
  Activity: 13.16 mmHg
[14]
  Rf: 0.46
[15]
  Activity: 11 mmHg
[16]
  Activity: 0%

## CC[C@H](C)[C@H](NC(=O)[C@H](Cc1ccc(O)cc1)NC(=O)[C@@H](NC(=O)[C@H](CCCN=C(N)N)NC(=O)CNC)C(C)C)C(=O)N[C@@H](Cc1c[nH]cn1)C(=O)N1CCC[C@H]1C(=O)N[C@H](C(=O)O)[C@@H](C)O (H-[Sar]RVYIHPT-OH)
[1]
  pA2: 8.79
[2]
  Ratio: 26.91
[5]
  Activity: 0.6%
[23]
  Activity: 0.5%
[8]
  inhibition: Active
[10]
  Activity: 9.2 mmHg
[11]
  TIME: 2 h
[13]
  Activity: 9.66 mmHg
[24]
  Activity: 0.1%
[25]
  Activity: 1%
[15]
  Activity: 9.46 mmHg
[16]
  Activity: 0.5%

## CC[C@H](C)[C@H](NC(=O)[C@@H]1CCCN1C(=O)[C@H](Cc1c[nH]cn1)NC(=O)[C@@H](NC(=O)[C@H](Cc1ccc(O)cc1)NC(=O)[C@@H](NC(=O)[C@H](CCCN=C(N)N)NC(=O)CNC)C(C)C)[C@@H](C)OC)C(=O)O (H-[Sar]RVYT(Me)HPI-OH)
[17]
  Activity: 19.8 mmHg
[1]
  pA2: 9.5
[2]
  Ratio: 50
[4]
  Rf: 0.08
[5]
  Activity: 1.01%
[6]
  Rf: 0.25
[18]
  Activity: 11 mmHg
[8]
  inhibition: Active
[20]
  Activity: 16.82 mmHg
[10]
  Activity: 18.5 mmHg
[11]
  TIME: 2 h
[12]
  Rf: 0.25
[13]
  Activity: 18.83 mmHg
[14]
  Rf: 0.35
[19]
  Ratio: 24.15
[15]
  Activity: 19 mmHg
[16]
  Activity: 0.1%

## CC[C@H](C)[C@H](NC(=O)[C@@H]1CCCN1C(=O)[C@H](Cc1c[nH]cn1)NC(=O)[C@@H](NC(=O)[C@H](Cc1ccc(O)cc1)NC(=O)[C@@H](NC(=O)[C@H](CCCN=C(N)N)NC(=O)CNC)C(C)C)[C@@H](C)CC)C(=O)O
[1]
  pA2: 9.17
[2]
  Ratio: 27.79
[5]
  Activity: 1%
[8]
  inhibition: Active
[10]
  Activity: 14.81 mmHg
[11]
  TIME: 2 h
[13]
  Activity: 18.27 mmHg
[15]
  Activity: 17.81 mmHg
[16]
  Activity: 1%

## CC[C@H](C)[C@H](NC(=O)[C@H](Cc1ccc(O)cc1)NC(=O)[C@@H](NC(=O)[C@H](CCCN=C(N)N)NC(=O)CNC)C(C)C)C(=O)N[C@@H](Cc1c[nH]cn1)C(=O)N1CCC[C@H]1C(=O)N[C@@H](C)C(=O)O
[1]
  pA2: 8.61
[2]
  Ratio: 7.92
[8]
  inhibition: Active
[10]
  Activity: 17.44 mmHg
[11]
  TIME: 2 h
[13]
  Activity: 16.88 mmHg
[15]
  Activity: 15.11 mmHg
[16]
  Activity: 0.5%

Source: ChEMBL document CHEMBL3244213, “Synthesis of angiotensin II antagonists by incorporating alpha-methylalanine or O-methylthreonine residues in angiotension II analogues” (J Med Chem, 1977)
